Legend:
[1] = test system: LRP1; details: in vivo administration of 100 μg over 26 h, FVB wild type mice; cited from earlier work
[2] = test system: hCMEC/D3 cells; assay: MTT cytotoxicity assay; format: cell-based, human
[3] = test system: LRP1; assay: Western blot of LRP1 expression in hCMEC/D3 cells; format: cell-based, human; details: 24 h, 100 nM monomeric Aβ40 or 50 nM Aβ42 oligomers, n = 3
Outline: (§1)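 hCMEC/D3 cells (1 × 10⁶ per 100 mm dish) grown to 70% confluence, then given 24 h of control media, 100 nM Aβ40 monomer, 50 nM Aβ42 oligomer or both. Lysed in RIPA with protease inhibitors; 25 μg protein on 8% Bis-Tris/MOPS gel, nitrocellulose, 2% BSA block. Overnight primary: LRP1 1:1500, RAGE 1:200, GAPDH 1:3000. HRP secondary 1:5000; bands quantified; three independent blots.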

[4] = test system: RAGE; assay: Western blot of RAGE expression in hCMEC/D3 cells; format: cell-based, human; details: 24 h, 100 nM monomeric Aβ40 or 50 nM Aβ42 oligomers, n = 3
Outline: as §1

Substance: Aβ42 monomers: human sequence Aβ42 monomers administered in vivo in a cited study
- LRP1 expression in brain tissue [1]: significant reduction in LRP1 expression

Substance: Aβ40 monomer: synthetic Aβ40 peptide (AnaSpec), HFIP film dissolved in media and used immediately
- decrease in viability of hCMEC/D3 (MTT) ([2]; 24 h treatment with 250 nM Aβ40 monomer, mean of n = 3 independent experiments): 14–17%
- MTT assay result versus control ([2]; 24 h treatment, Aβ40 monomers at 50 and 100 nM, n = 3): comparable to control treated cells
- reduction of LRP1 expression [3]: not observed
- alteration in RAGE protein expression [4]: did not show any significant alterations

Source: article PMC4133170 (Biochimica et biophysica acta, 2014)
